Here are results for 14 compounds from ChEMBL document CHEMBL1133526, “Molecular simplification of 1,4-diazabicyclo[4.3.0]nonan-9-ones gives piperazine derivatives that maintain high nootropic activity” (2000).

What all share (assay type): functional
The species entered for assay [1] is Mus musculus. Description: (§1) Change in entry latency expressed as [(entry latency on day 2)-(entry latency on day 1)]. The method in brief:
(§2)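 Mouse passive avoidance test using a light/dark box. Entering the dark side drops the mouse 40 cm into 10 °C water. Training is on day 1 and retention 24 h later. Test drug is given sc 20 min before training, in saline or DMSO/H2O vehicle. […] Mice not entering within 60 s are excluded. Retention latency is capped at 120 s. Δ = day 2 − day 1 latency.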

The test system of assay [2] is Mus musculus. Description: Minimum effective dose administered subcutaneously in mouse, activity given with reference to piracetam. The note with it: Mus musculus, sc; read-out: MED. The procedure, abridged: (§3)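 Mouse passive avoidance with scopolamine-induced amnesia (1.5 mg/kg ip after training; 40 cm fall into 10 °C water as punishment). Compounds are given sc in 1:10 dilution steps 20 min before training, in saline or DMSO/H2O. […] Piracetam is the ip reference.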

Assay [3] relates to Mus musculus. In words: Nootropic effect of the compound, when administered subcutaneously, on mouse passive Avoidance test, using Scopolamine as Amnesic drug on 1 st day.
The subject of assay [4] is Mus musculus. In words: Nootropic effect of the compound, when administered subcutaneously, on mouse passive Avoidance test, using Scopolamine as Amnesic drug on 2 nd day.
Assay [5] is filed under the species Mus musculus. The description is as §1. The source holds these as a separate data set.
For assay [6], the system named is Mus musculus. Description: Minimum effective dose administered subcutaneously in mouse passive avoidance test. The note with it: sc, read-out: MED. The method in brief:
as §3

Assay [7] deals with Mus musculus. Description: Minimum effective dose administered subcutaneously in mouse, activity given with reference to piracetam, dose administered is limited by solubility problems. As to conditions: sc, read-out: MED. The method in brief: as §3
Assay [8] is filed under the species Mus musculus. In words: Change in entry latency expressed as [(latency on day 2)-(latency on day 1)]. The method in brief:
as §2

Assay [9] relates to Mus musculus. In words: Effect of 0.1 mg/kg compound, when administered intraperitoneally along with saline, on Amnesia in mouse passive Avoidance test on 1st day. As to conditions: route intraperitoneal. The method in brief: (§4)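 Mouse passive avoidance without an amnesic agent. Compound is given ip at 0.1 mg/kg 20 min before training, followed by saline. Entry latency into the dark compartment (punishment: 40 cm fall into 10 °C water) is recorded on day 1 and in retention 24 h later, capped at 120 s. Compared with saline controls.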

Assay [10] concerns Mus musculus. In words: Effect of 0.1 mg/kg compound, when administered intraperitoneally along with saline, on Amnesia in mouse passive Avoidance test on 2nd day. As to conditions: route intraperitoneal. The procedure, abridged: as §4
The subject of assay [11] is Mus musculus. Description: Effect of 0.1 mg/kg compound, when administered intraperitoneally, on Amnesia induced by Baclofen (2 mg/Kg ip) in mouse passive Avoidance test on 1st day. The note with it: route intraperitoneal. The method in brief: (§5)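 Mouse passive avoidance. Compound is given ip 20 min before training. Diphenhydramine (20 mg/kg ip) or baclofen (2 mg/kg ip) is injected immediately after training. Entry latency into the dark, water-pitfall compartment is measured on day 1 and 24 h later, capped at 120 s. Compared with amnesic-only mice.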

Assay [12] has as its system Mus musculus. In words: Effect of 0.1 mg/kg compound, when administered intraperitoneally, on Amnesia induced by Baclofen (2 mg/Kg ip) in mouse passive Avoidance test on 2nd day. As to conditions: route intraperitoneal. The procedure, abridged: as §5
Assay [13] relates to Mus musculus. In words: Effect of 0.1 mg/kg compound, when administered intraperitoneally, on Amnesia induced by Clonidine (0.125 mg/Kg ip) in mouse passive Avoidance test on 2 nd day. As to conditions: route intraperitoneal. The procedure, abridged:
(§6)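 Mouse passive avoidance. Compound is given ip 20 min before training. Clonidine (0.125 mg/kg ip) is injected 60 min before training. Entry latency into the dark compartment (40 cm fall into 10 °C water) is measured on day 1 and 24 h later, capped at 120 s. Compared with clonidine-only mice.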

The test system of assay [14] is Mus musculus. In words: Effect of 0.1 mg/kg compound, when administered intraperitoneally, on Amnesia induced by diphenhydramine (20 mg/Kg) in mouse passive Avoidance test on 2 nd day. As to conditions: route intraperitoneal. The method in brief: as §5
Assay [15] deals with Mus musculus. In words: Effect of 0.1 mg/kg compound, when administered intraperitoneally, on Amnesia induced by diphenhydramine (20 mg/Kg) in mouse passive Avoidance test on 1st day. The note with it: route intraperitoneal. The method in brief: as §5
Assay [16] concerns Mus musculus. In words: Effect of 0.1 mg/kg compound, when administered intraperitoneally, on Amnesia induced Clonidine (0.125 mg/kg) in mouse passive Avoidance test on 1st day. As to conditions: route intraperitoneal. The procedure, abridged:
as §6

For assay [17], the system named is Mus musculus. In words: Minimum effective dose administered intraperitoneally in mouse passive avoidance test. As to conditions: ip, read-out: MED.

Where “and” joins values, the source holds several entries; their conditions need not be identical. Identical values can stand only once.

With `CC(=O)N1CCN(C(=O)c2ccc(F)cc2)CC1`, the “Change in entry latency” value in assay [1] amounted to 72.6 s. Also, the minimal effective dose in [2] was 10 mg/kg. For the same compound, the Entry latency in assay [3] was 17.5 s; in assay [4] it was 91.1 s.

Turning to `CCCCCC(=O)N1CCN(S(=O)(=O)c2ccc(F)cc2)CC1`, the Entry latency was 64.9 s in assay [5], 16.6 s in assay [3] and 81.5 s in assay [4]. Also, the minimal effective dose in assay [6] was 1 mg/kg.

Consider `CCC(=O)N1CCN(C(=O)c2ccc(OC)cc2)CC1`, for which the “Change in entry latency” value in assay [1] worked out at 78.5 s. For the same compound, the minimal effective dose in [2] came out at 10 mg/kg. In addition, the Entry latency came out at 17.6 s in assay [3] and 96.1 s in assay [4].

Consider `CCC(=O)N1CCN(S(=O)(=O)c2ccc(C)cc2)CC1`, for which the Entry latency in assay [5] came out at 72 s; in [3] it was 16.6 s; in assay [4], 88.6 s. The minimal effective dose in [6] came out at 10 mg/kg.

Consider `CCC(=O)N1CCN(C(=O)c2ccc([N+](=O)[O-])cc2)CC1`, for which the “Change in entry latency” value in assay [1] is given as 85.5 s. Moreover, the minimal effective dose in assay [2] came to 1 mg/kg. Besides, the figures for the Entry latency in [3] and in assay [4] were 18.8 s and 104.3 s, respectively.

Take `CCCN1CCN(S(=O)(=O)c2ccc(F)cc2)CC1`: in assay [1], the “Change in entry latency” value is 81.4 s. Besides, the minimal effective dose in assay [2] stood at 1 mg/kg. Besides, the results for the Entry latency in assay [3] and in assay [4] were 15.3 s and 96.7 s, respectively.

On to `CC(=O)N1CCN(S(=O)(=O)c2ccc(F)cc2)CC1C` (centres undefined), for which, in assay [6], the minimal effective dose is 0.1 mg/kg. In addition, the figures for the Entry latency in assay [3] and in assay [4] were 16.6 s and 99.2 s, respectively.

With `CCC(=O)N1CCN(C(=O)c2ccc(C)cc2)CC1`, the minimal effective dose in [7] was greater than 1 mg/kg.

For the compound `CCCC(=O)N1CCN(C(=O)c2ccccc2)CC1`, in assay [1], the “Change in entry latency” value is 89.8 s. Besides, in assay [2], the minimal effective dose was determined as 1 mg/kg. In addition, the Entry latency in assay [3] was 13.8 s; in assay [4] it was 103.6 s.

As for `O=C1CCC2CN(S(=O)(=O)c3ccc(F)cc3)CCN12` (centres undefined), the “Change in entry latency” value was 80.2 s and 64.1 s and 66.7 s in assay [1]; 79.6 s in assay [8]. The Entry latency in assay [9] is 14.3 s; in assay [10], 94.5 s; in assay [11] it was 12.3 s; in [12], 76.4 s; in assay [13], 81.2 s; in assay [14], 95.2 s. The Entry latency in assay [15] is recorded as 15.6 s; in assay [16], 14.5 s.

For `CN1C2CC(OC(=O)C(CO)c3ccccc3)CC1C1OC12.NC(=O)CN1CCCC1=O` (centres undefined), the Entry latency came out at 91.2 s in assay [5], 17.6 s in [3] and 108.8 s in assay [4]. Also, the minimal effective dose in [17] turned out to be 30 mg/kg.

In the case of `CCC(=O)N1CCN(C(=O)c2ccc(Cl)cc2)CC1`, the minimal effective dose in [7] was greater than 1 mg/kg.

On to `CCC(=O)N1CCN(S(=O)(=O)c2ccc([N+](=O)[O-])cc2)CC1`, for which the minimal effective dose in assay [7] is greater than 0.1 mg/kg.

Turning to `CCCCC(=O)N1CCN(S(=O)(=O)c2ccc(F)cc2)CC1`, the minimal effective dose in [6] was greater than 0.1 mg/kg.
